Experimental data reported in ChEMBL document CHEMBL4138215, “Discovery of caffeic acid phenethyl ester derivatives as novel myeloid differentiation protein 2 inhibitors for treatment of acute lung injury” (Eur J Med Chem, 2018).
The source made the active and inactive calls. The calls are words filed in the database; no cut-off is given here.

Tests used:
Peritoneal macrophage [1] = assay: Anti-inflammatory activity in ICR mouse peritoneal macrophages assessed inhibition of LPS-induced TNF-alpha production at 10 uM preincubated for 30 to 60 mins followed by LPS stimulation measured after 24 hrs by ELISA; assay type: functional, cell-based
Summary of the method: (§1)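 Primary peritoneal macrophages from thioglycollate-elicited ICR mice (3 mL i.p.), collected by PBS lavage and cultured in RPMI-1640 at 37 °C, 5% CO2. Plated at 4*10⁵ cells/well and grown 24 h. Pretreated with compound (30–60 min; screen at 10, dose-response 0.5–10), then LPS for 24 h. TNF-α in the conditioned medium measured by ELISA and expressed relative to LPS alone; DMSO as vehicle.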

Mus musculus [2] = assay: Anti-inflammatory activity in LPS-induced C57BL/6 mouse model of acute lung injury assessed as inhibition of total cell count in BALF at 15 mg/kg, ip pretreated for 30 mins followed by LPS challenge measured after 6 hrs; assay type: functional, organism-based; details: C57/BL6
Summary of the method: (§2)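 Male C57BL/6 mice (n = 7) received 15 mg/kg i.p. in 200 µL, or vehicle, 30 min before intratracheal LPS 5 mg/kg; euthanized at 6 h. Total BALF cells counted as counts/ml. Lung MPO activity determined from absorbance change at 460 nm after a 30 min reaction and reported as U/g.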

Mus musculus [3] = assay: Anti-inflammatory activity in LPS-induced C57BL/6 mouse model of acute lung injury assessed as inhibition of myeloperoxidase activity in lung tissue at 15 mg/kg, ip pretreated for 30 mins followed by LPS challenge measured after 6 hrs by H2O2 substrate based assay; assay type: functional, organism-based; details: C57/BL6; summary of the method: as §2
Mus musculus [4] = assay: Anti-inflammatory activity in LPS-induced C57BL/6 mouse model of acute lung injury assessed as inhibition of IL-6 levels in BALF at 20 mg/kg, ip pretreated for 30 mins followed by LPS challenge measured after 6 hrs by ELISA; assay type: functional, organism-based; details: C57/BL6
Summary of the method: (§3)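 ALI model in male C57BL/6 mice: i.p. pretreatment 30 min before intratracheal LPS (5 mg/kg), euthanasia at 6 h. BALF spun at 1000 rpm for 10 min and the supernatant kept; plasma also collected. IL-6 and TNF-α measured by ELISA as pg/ml, mean ± SEM, n = 7.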

Mus musculus [5] = assay: Anti-inflammatory activity in LPS-induced C57BL/6 mouse model of acute lung injury assessed as inhibition of IL-6 levels in plasma at 20 mg/kg, ip pretreated for 30 mins followed by LPS challenge measured after 6 hrs by ELISA; assay type: functional, organism-based; details: C57/BL6; summary of the method: as §3
Mus musculus [6] = assay: Anti-inflammatory activity in LPS-induced C57BL/6 mouse model of acute lung injury assessed as inhibition of TNF-alpha levels in BALF at 20 mg/kg, ip pretreated for 30 mins followed by LPS challenge measured after 6 hrs by ELISA; assay type: functional, organism-based; details: C57/BL6; summary of the method: as §3
Mus musculus [7] = assay: Anti-inflammatory activity in LPS-induced C57BL/6 mouse model of acute lung injury assessed as inhibition of TNF-alpha levels in plasma at 20 mg/kg, ip pretreated for 30 mins followed by LPS challenge measured after 6 hrs by ELISA; assay type: functional, organism-based; details: C57/BL6; summary of the method: as §3
Peritoneal macrophage [8] = assay: Anti-inflammatory activity in ICR mouse peritoneal macrophages assessed inhibition of LPS-induced TNF-alpha production preincubated for 30 to 60 mins followed by LPS stimulation measured after 24 hrs by ELISA; assay type: functional, cell-based; summary of the method: as §1
Peritoneal macrophage [9] = assay: Anti-inflammatory activity in ICR mouse peritoneal macrophages assessed inhibition of LPS-induced TNF-alpha production at 10 uM preincubated for 30 to 60 mins followed by LPS stimulation measured after 24 hrs by ELISA relative to control; assay type: functional; summary of the method: as §1
Mus musculus [10] = assay: Anti-inflammatory activity in LPS-induced C57BL/6 mouse model of acute lung injury assessed as decrease in CD68 production in lung tissue at 15 mg/kg, ip pretreated for 30 mins followed by LPS challenge measured after 6 hrs by immumohistochemical staining-based light microscopic analysis; assay type: functional, organism-based; details: C57/BL6
Summary of the method: (§4)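 Male C57BL/6 mice, 18–22 g, n = 7 per group. Compound given i.p. 15 mg/kg in 200 µL, or vehicle, 30 min before intratracheal LPS 5 mg/kg; killed 6 h later. Paraffin lung sections, 5 µm, treated with H2O2, blocked in 5% BSA, then primary anti-CD68 or anti-TNF-α overnight at 4 °C. HRP secondary 2 h at 37 °C, DAB stain, light microscopy at 200×.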

Mus musculus [11] = assay: Anti-inflammatory activity in LPS-induced C57BL/6 mouse model of acute lung injury assessed as decrease in thicken alveolar septa at 15 mg/kg, ip pretreated for 30 mins followed by LPS challenge measured after 6 hrs by hematoxylin and eosin staining-based light microscopic analysis; assay type: functional, organism-based; details: C57/BL6
Mus musculus [12] = assay: Anti-inflammatory activity in LPS-induced C57BL/6 mouse model of acute lung injury assessed as decrease in pulmonary congestion in lung tissue at 15 mg/kg, ip pretreated for 30 mins followed by LPS challenge measured after 6 hrs by hematoxylin and eosin staining-based light microscopic analysis; assay type: functional, organism-based; details: C57/BL6
Mus musculus [13] = assay: Anti-inflammatory activity in LPS-induced C57BL/6 mouse model of acute lung injury assessed as inhibition of TNF-alpha mRNA levels in lung tissue at 20 mg/kg, ip pretreated for 30 mins followed by LPS challenge measured after 6 hrs by RT-PCR analysis; assay type: functional, organism-based; details: C57/BL6
Summary of the method: (§5)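 Male C57BL/6 mice given i.p. pretreatment 30 min before intratracheal LPS 5 mg/kg, lungs taken at 6 h. IL-6 and TNF-α mRNA in lung tissue normalized to β-actin and expressed relative to the LPS group.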

Mus musculus [14] = assay: Anti-inflammatory activity in LPS-induced C57BL/6 mouse model of acute lung injury assessed as decrease in interstitial edema in lung tissue at 15 mg/kg, ip pretreated for 30 mins followed by LPS challenge measured after 6 hrs by hematoxylin and eosin staining-based light microscopic analysis; assay type: functional, organism-based; details: C57/BL6
Mus musculus [15] = assay: Anti-inflammatory activity in LPS-induced C57BL/6 mouse model of acute lung injury assessed as inhibition of IL-6 mRNA levels in lung tissue at 20 mg/kg, ip pretreated for 30 mins followed by LPS challenge measured after 6 hrs by RT-PCR analysis; assay type: functional, organism-based; details: C57/BL6; summary of the method: as §5
Mus musculus [16] = assay: Anti-inflammatory activity in LPS-induced C57BL/6 mouse model of acute lung injury assessed as decrease in TNF-alpha production in lung tissue at 15 mg/kg, ip pretreated for 30 mins followed by LPS challenge measured after 6 hrs by immumohistochemical staining-based light microscopic analysis; assay type: functional, organism-based; details: C57/BL6; summary of the method: as §4
Mus musculus [17] = assay: Anti-inflammatory activity in LPS-induced C57BL/6 mouse model of acute lung injury assessed as decrease in lung tissue destruction at 15 mg/kg, ip pretreated for 30 mins followed by LPS challenge measured after 6 hrs by hematoxylin and eosin staining-based light microscopic analysis; assay type: functional, organism-based; details: C57/BL6
Mus musculus [18] = assay: Anti-inflammatory activity in LPS-induced C57BL/6 mouse model of acute lung injury assessed as decrease in inflammatory infiltration in lung tissue at 15 mg/kg, ip pretreated for 30 mins followed by LPS challenge measured after 6 hrs by hematoxylin and eosin staining-based light microscopic analysis; assay type: functional, organism-based; details: C57/BL6
[19] = biological target: Toll-like receptor 4 (Homo sapiens) (UniProt O00206); assay: Binding affinity to TLR4 (unknown origin) by SPR analysis
Chain of Toll-like receptor 4 (Homo sapiens) (O00206 whole entry): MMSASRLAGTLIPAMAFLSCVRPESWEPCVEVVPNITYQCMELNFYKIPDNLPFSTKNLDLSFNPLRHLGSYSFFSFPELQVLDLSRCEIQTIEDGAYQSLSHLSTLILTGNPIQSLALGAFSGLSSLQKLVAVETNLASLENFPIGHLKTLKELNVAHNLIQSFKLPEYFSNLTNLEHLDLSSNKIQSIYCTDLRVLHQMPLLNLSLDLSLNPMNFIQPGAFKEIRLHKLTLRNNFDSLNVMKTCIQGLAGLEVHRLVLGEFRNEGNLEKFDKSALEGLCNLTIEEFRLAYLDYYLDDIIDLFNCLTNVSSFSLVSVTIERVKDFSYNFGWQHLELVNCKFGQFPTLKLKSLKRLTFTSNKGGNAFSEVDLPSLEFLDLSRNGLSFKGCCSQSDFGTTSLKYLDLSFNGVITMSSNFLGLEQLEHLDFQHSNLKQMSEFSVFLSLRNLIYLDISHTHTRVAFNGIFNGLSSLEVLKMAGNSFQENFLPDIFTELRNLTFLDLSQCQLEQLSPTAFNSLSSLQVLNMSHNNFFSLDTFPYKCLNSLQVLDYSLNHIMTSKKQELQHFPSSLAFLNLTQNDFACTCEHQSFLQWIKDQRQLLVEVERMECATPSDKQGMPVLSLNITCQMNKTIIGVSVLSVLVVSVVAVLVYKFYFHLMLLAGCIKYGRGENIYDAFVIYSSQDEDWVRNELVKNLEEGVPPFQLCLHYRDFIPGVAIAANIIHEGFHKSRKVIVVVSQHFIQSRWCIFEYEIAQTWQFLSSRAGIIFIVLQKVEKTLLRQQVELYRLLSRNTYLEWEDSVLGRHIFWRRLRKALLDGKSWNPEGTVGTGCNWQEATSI
Summary of the method: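 SPR: TLR4 protein in acetate buffer immobilized after activation with 40 mM EDC/10 mM sNHS. Compound dilutions in PBS with 0.1% SDS, 0.05% Tween-20 and 5% DMSO; first channel used as reference. Association 120 s, dissociation 120 s, 25 °C; KD derived from binding kinetics.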

Compound	inhibition (Peritoneal macrophage [1])	further results
COc1cc(/C=C/C(=O)NCCc2ccccc2)ccc1OCc1ccc(C)cc1	Active	–
COc1cccc(/C=C/C(=O)NCCc2ccccc2)c1OC	inactive	–
COc1cc(OC)c(OC)cc1/C=C/C(=O)NCCc1ccccc1	inactive	–
COc1ccc(/C=C/C(=O)NCCc2ccccc2)c(OC)c1OC	inactive	–
CCCCCCCCCNC(=O)/C=C/c1scnc1C	inactive	–
O=C(/C=C/c1ccc(O)c(O)c1)OCCc1ccccc1 [CAFFEIC ACID PHENETHYL ESTER]	–	inhibition (Mus musculus [2]): Active; inhibition (Mus musculus [3]): Active; inhibition (Mus musculus [4]): Active; inhibition (Mus musculus [5]): Active; inhibition (Mus musculus [6]): Active; inhibition (Mus musculus [7]): Active; IC50 (Peritoneal macrophage [8]): 4.31 µM
CCCCCCCCNC(=O)/C=C/c1scnc1C	inactive	–
Cc1ncsc1/C=C/C(=O)NCCCCc1ccccc1	inactive	–
Cc1ncsc1/C=C/C(=O)NCCc1ccccc1	–	inhibition at 10 µM (Peritoneal macrophage [9]): 67.3%
O=C(/C=C/c1ccc([N+](=O)[O-])cc1)NCCc1ccccc1	inactive	–
O=C(/C=C/c1cccnc1)NCCc1ccccc1	Active	–
Cc1ncsc1/C=C/C(=O)NCCCc1ccccc1	inactive	–
Cc1ncsc1/C=C/C(=O)N[C@@H](Cc1ccccc1)C(=O)O	inactive	–
O=C(/C=C/c1ccc(C(F)(F)F)cc1)NCCc1ccccc1	inactive	–
COc1cc(/C=C/C(=O)NCCc2ccccc2)ccc1OCc1ccccc1	Active	–
COc1ccc(/C=C/C(=O)NCCc2ccccc2)cc1OC	Active	–
CCCCCCCNC(=O)/C=C/c1scnc1C	inactive	–
COc1cc(COc2cc(/C=C/C(=O)NCCc3ccccc3)ccc2OC)cc(OC)c1	inactive	–
CCCCCCCCCCNC(=O)/C=C/c1scnc1C	inactive	–
O=C(/C=C/c1ccc(O)cc1)NCCc1ccccc1	Active	–
Cc1ncsc1/C=C/C(=O)N1CCC(c2ccccc2)CC1	inactive	–
Cc1ncsc1/C=C/C(=O)NCCc1cc2ccccc2[nH]1	inactive	–

Compound	inhibition (Peritoneal macrophage [1])	further results
COc1cc(/C=C/C(=O)NCCc2ccccc2)cc(OC)c1OC	Active	–
COc1cc(/C=C/C(=O)NCCc2ccccc2)cc(Br)c1O	Active	–
Cc1ccc(/C=C/C(=O)NCCc2ccccc2)s1	Active	–
Cc1ncsc1/C=C(\C#N)C(=O)NCCc1ccccc1	Active	–
Cc1ncsc1/C=C/C(=O)NCCc1ccc(O)cc1	Active	–
Cc1ncsc1/C=C/C(=O)N[C@@H](Cc1ccc(O)cc1)C(=O)O	inactive	–
Cc1ncsc1/C=C/C(=O)N[C@@H](Cc1ccc(O)cc1)C(=O)OC(C)(C)C	–	Activity (Mus musculus [10]): Active; inhibition (Mus musculus [2]): Active; Activity (Mus musculus [11]): Active; Activity (Mus musculus [12]): Active; inhibition (Mus musculus [3]): Active; inhibition (Mus musculus [4]): Active; inhibition (Mus musculus [5]): Active; inhibition (Mus musculus [13]): Active; Activity (Mus musculus [14]): Active; inhibition (Mus musculus [6]): Active; inhibition (Mus musculus [15]): Active; Activity (Mus musculus [16]): Active; inhibition (Mus musculus [7]): Active; Activity (Mus musculus [17]): Active; Activity (Mus musculus [18]): Active; IC50 (Peritoneal macrophage [8]): 2.05 µM; inhibition (Peritoneal macrophage [8]): Dose-dependent effect; inhibition at 10 µM (Peritoneal macrophage [9]): 82.6%; Activity [19]: inactive
COc1ccc(/C=C/C(=O)NCCc2ccccc2)cc1OCc1ccc(C)cc1	inactive	–
O=C(/C=C/c1ccc(N2CCOCC2)cc1)NCCc1ccccc1	Active	–
Cc1ncsc1/C=C/C(=O)NCCc1ccc(O)c(O)c1	Active	–
COc1cc(OC)c(/C=C/C(=O)NCCc2ccccc2)c(OC)c1	inactive	–
C=CCOc1ccc(/C=C/C(=O)NCCc2ccccc2)cc1	Active	–
COc1ccc(/C=C/C(=O)NCCc2ccccc2)cc1O	Active	–
Cc1ccc(/C=C/C(=O)NCCc2ccccc2)o1	Active	–
COc1ccc(/C=C/C(=O)NCCc2ccccc2)cc1OCc1ccccc1	inactive	–
COc1cc(/C=C/C(=O)NCCc2ccccc2)ccc1O	Active	–
COc1ccc(/C=C/C(=O)NCCc2ccccc2)cc1	Active	–
CCOC(=O)[C@H](Cc1ccc(O)cc1)NC(=O)/C=C/c1scnc1C	–	IC50 (Peritoneal macrophage [8]): 3.19 µM; inhibition (Peritoneal macrophage [8]): Dose-dependent effect; inhibition at 10 µM (Peritoneal macrophage [9]): 79.4%
COc1ccc2cc(CCNC(=O)/C=C/c3scnc3C)[nH]c2c1	inactive	–
O=C(/C=C/c1ccc2c(c1)OCO2)NCCc1ccccc1	Active	–
Cc1ncsc1/C=C/C(=O)N[C@@H](Cc1ccccc1)C(=O)OC(C)(C)C	–	inhibition at 10 µM (Peritoneal macrophage [9]): 68.7%
